Legend:
Type in all cases: toxicity, cell-based
Fibroblast = assay: Incucyte cell viability with human fibroblast; settings: 10 µM, compound concentration 10 uM; note: filed as whole numbers so only -1 and 0 and 1 occur
HEK-293T [1] = assay: Incucyte cell viability with HEK293T; settings: human, 10 µM, compound concentration 10 uM; note: filed as whole numbers so only -1 and 0 and 1 occur
HEK-293T [2] = assay: Multiplex assay against HEK293T; settings: human;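 for Population Tubulin-Different-Phenotype (%): share of the cells with healthy nuclei that show this phenotype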
How it was run: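 Tubulin, mitochondrial-mass and membrane-permeability phenotypes are per cents of healthy-nucleus cells. Cells were gated by CellPathfinder machine learning into Hoechst high-intensity objects or normal cells, normal cells into healthy, pyknosed or fragmented nuclei, and pyknosed cells into mitotic or apoptotic. Before that, live cells stained at seeding with Hoechst33342, BioTracker Green Microtubule Cytoskeleton Dye, MitoTracker Red and Annexin V Alexa Fluor 680 were imaged on a CQ1 microscope at 37°C and 5% CO2 after compound addition.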

[3] = 0 h, replicate number 1, timepoint 0 hours
[4] = 12 h, replicate number 1, timepoint 12 hours
[5] = 18 h, replicate number 1, timepoint 18 hours
[6] = 24 h, replicate number 1, timepoint 24 hours
[7] = 12 h, 1 µM, compound concentration 1 uM, replicate 1
[8] = 12 h, 1 µM, compound concentration 1 uM, replicate 2
[9] = 12 h, 10 µM, compound concentration 10 uM, replicate 1
[10] = 12 h, 10 µM, compound concentration 10 uM, replicate 2
[11] = 24 h, 1 µM, compound concentration 1 uM, replicate 1
[12] = 24 h, 1 µM, compound concentration 1 uM, replicate 2
[13] = 24 h, 10 µM, compound concentration 10 uM, replicate 1
[14] = 24 h, 10 µM, compound concentration 10 uM, replicate 2
[15] = 48 h, 1 µM, compound concentration 1 uM, replicate 1
[16] = 48 h, 1 µM, compound concentration 1 uM, replicate 2
[17] = 48 h, 10 µM, compound concentration 10 uM, replicate 1
[18] = 48 h, 10 µM, compound concentration 10 uM, replicate 2

Structure (SMILES): CN(c1cc(C(F)(F)F)nc(OCCC(=O)O)n1)c1cccc2c1CCC2
- Growth Rate (Fibroblast; [3]): 1
- Growth Rate (Fibroblast; 0 h, replicate number 2, timepoint 0 hours): 0
- Growth Rate (Fibroblast; 6 h, replicate number 1, timepoint 6 hours): 0
- Growth Rate (Fibroblast; [4]): 1
- Growth Rate (Fibroblast; [5]): 0
- Growth Rate (Fibroblast; [6]): 0
- Growth Rate (Fibroblast; 24 h, replicate number 2, timepoint 24 hours): 1
- Growth Rate (HEK-293T [1]; [3]): 0
- Growth Rate (HEK-293T [1]; 6 h, replicate number 2, timepoint 6 hours): 0
- Growth Rate (HEK-293T [1]; [4]): 1
- Growth Rate (HEK-293T [1]; [5]): 1
- Growth Rate (HEK-293T [1]; [6]): 1
- Population Apoptotic (%) (HEK-293T [2]; [7]): 44%
- Population Fragmented Nuclei (%) (HEK-293T [2]; [7]): 21%
- Population Healthy Nuclei (%) (HEK-293T [2]; [7]): 34%
- Population Hoechst High Intensity Objects (%) (HEK-293T [2]; [7]): 14%
- Population Membrane Permeable-Phenotype (%) (HEK-293T [2]; [7]): 3%
- Population Mitochondria Different-Phenotype (%) (HEK-293T [2]; [7]): 67%
- Population Mitotic Cells (%) (HEK-293T [2]; [7]): 55%
- Population Normal (%) (HEK-293T [2]; [7]): 85%
- Population Pyknosed Nuclei (%) (HEK-293T [2]; [7]): 44%
- Population Tubulin-Different-Phenotype (%) (HEK-293T [2]; [7]): 29%
- Total Cell Count (HEK-293T [2]; [7]): 189
- Population Apoptotic (%) (HEK-293T [2]; [8]): 12%
- Population Fragmented Nuclei (%) (HEK-293T [2]; [8]): 4%
- Population Healthy Nuclei (%) (HEK-293T [2]; [8]): 49%
- Population Hoechst High Intensity Objects (%) (HEK-293T [2]; [8]): 4%
- Population Membrane Permeable-Phenotype (%) (HEK-293T [2]; [8]): 8%
- Population Mitochondria Different-Phenotype (%) (HEK-293T [2]; [8]): 15%
- Population Mitotic Cells (%) (HEK-293T [2]; [8]): 87%
- Population Normal (%) (HEK-293T [2]; [8]): 95%
- Population Pyknosed Nuclei (%) (HEK-293T [2]; [8]): 46%
- Population Tubulin-Different-Phenotype (%) (HEK-293T [2]; [8]): 14%
- Total Cell Count (HEK-293T [2]; [8]): 193
- Population Apoptotic (%) (HEK-293T [2]; [9]): 37%
- Population Healthy Nuclei (%) (HEK-293T [2]; [9]): 49%
- Population Hoechst High Intensity Objects (%) (HEK-293T [2]; [9]): 16%
- Population Membrane Permeable-Phenotype (%) (HEK-293T [2]; [9]): 1%
- Population Mitochondria Different-Phenotype (%) (HEK-293T [2]; [9]): 69%
- Population Mitotic Cells (%) (HEK-293T [2]; [9]): 62%
- Population Normal (%) (HEK-293T [2]; [9]): 83%
- Population Pyknosed Nuclei (%) (HEK-293T [2]; [9]): 41%
- Population Tubulin-Different-Phenotype (%) (HEK-293T [2]; [9]): 28%
- Total Cell Count (HEK-293T [2]; [9]): 223
- Population Apoptotic (%) (HEK-293T [2]; [10]): 8%
- Population Fragmented Nuclei (%) (HEK-293T [2]; [10]): 8%
- Population Healthy Nuclei (%) (HEK-293T [2]; [10]): 42%
- Population Hoechst High Intensity Objects (%) (HEK-293T [2]; [10]): 2%
- Population Membrane Permeable-Phenotype (%) (HEK-293T [2]; [10]): 6%
- Population Mitochondria Different-Phenotype (%) (HEK-293T [2]; [10]): 14%
- Population Mitotic Cells (%) (HEK-293T [2]; [10]): 91%
- Population Normal (%) (HEK-293T [2]; [10]): 97%
- Population Pyknosed Nuclei (%) (HEK-293T [2]; [10]): 49%
- Population Tubulin-Different-Phenotype (%) (HEK-293T [2]; [10]): 9%
- Total Cell Count (HEK-293T [2]; [10]): 233
- Population Apoptotic (%) (HEK-293T [2]; [11]): 34%
- Population Fragmented Nuclei (%) (HEK-293T [2]; [11]): 18%
- Population Healthy Nuclei (%) (HEK-293T [2]; [11]): 30%
- Population Hoechst High Intensity Objects (%) (HEK-293T [2]; [11]): 11%
- Population Membrane Permeable-Phenotype (%) (HEK-293T [2]; [11]): 1%
- Population Mitochondria Different-Phenotype (%) (HEK-293T [2]; [11]): 53%
- Population Mitotic Cells (%) (HEK-293T [2]; [11]): 65%
- Population Normal (%) (HEK-293T [2]; [11]): 88%
- Population Pyknosed Nuclei (%) (HEK-293T [2]; [11]): 51%
- Population Tubulin-Different-Phenotype (%) (HEK-293T [2]; [11]): 32%
- Total Cell Count (HEK-293T [2]; [11]): 193
- Population Apoptotic (%) (HEK-293T [2]; [12]): 21%
- Population Fragmented Nuclei (%) (HEK-293T [2]; [12]): 8%
- Population Healthy Nuclei (%) (HEK-293T [2]; [12]): 65%
- Population Hoechst High Intensity Objects (%) (HEK-293T [2]; [12]): 4%
- Population Membrane Permeable-Phenotype (%) (HEK-293T [2]; [12]): 10%
- Population Mitochondria Different-Phenotype (%) (HEK-293T [2]; [12]): 13%
- Population Mitotic Cells (%) (HEK-293T [2]; [12]): 78%
- Population Normal (%) (HEK-293T [2]; [12]): 95%
- Population Pyknosed Nuclei (%) (HEK-293T [2]; [12]): 25%
- Population Tubulin-Different-Phenotype (%) (HEK-293T [2]; [12]): 28%
- Total Cell Count (HEK-293T [2]; [12]): 250
- Population Apoptotic (%) (HEK-293T [2]; [13]): 33%
- Population Fragmented Nuclei (%) (HEK-293T [2]; [13]): 12%
- Population Healthy Nuclei (%) (HEK-293T [2]; [13]): 50%
- Population Hoechst High Intensity Objects (%) (HEK-293T [2]; [13]): 11%
- Population Membrane Permeable-Phenotype (%) (HEK-293T [2]; [13]): 4%
- Population Mitochondria Different-Phenotype (%) (HEK-293T [2]; [13]): 37%
- Population Mitotic Cells (%) (HEK-293T [2]; [13]): 66%
- Population Normal (%) (HEK-293T [2]; [13]): 88%
- Population Pyknosed Nuclei (%) (HEK-293T [2]; [13]): 37%
- Population Tubulin-Different-Phenotype (%) (HEK-293T [2]; [13]): 22%
- Total Cell Count (HEK-293T [2]; [13]): 256
- Population Apoptotic (%) (HEK-293T [2]; [14]): 9%
- Population Fragmented Nuclei (%) (HEK-293T [2]; [14]): 2%
- Population Healthy Nuclei (%) (HEK-293T [2]; [14]): 68%
- Population Hoechst High Intensity Objects (%) (HEK-293T [2]; [14]): 3%
- Population Membrane Permeable-Phenotype (%) (HEK-293T [2]; [14]): 3%
- Population Mitochondria Different-Phenotype (%) (HEK-293T [2]; [14]): 11%
- Population Mitotic Cells (%) (HEK-293T [2]; [14]): 90%
- Population Normal (%) (HEK-293T [2]; [14]): 96%
- Population Pyknosed Nuclei (%) (HEK-293T [2]; [14]): 29%
- Population Tubulin-Different-Phenotype (%) (HEK-293T [2]; [14]): 19%
- Total Cell Count (HEK-293T [2]; [14]): 291
- Population Apoptotic (%) (HEK-293T [2]; [15]): 45%
- Population Fragmented Nuclei (%) (HEK-293T [2]; [15]): 21%
- Population Healthy Nuclei (%) (HEK-293T [2]; [15]): 36%
- Population Hoechst High Intensity Objects (%) (HEK-293T [2]; [15]): 16%
- Population Membrane Permeable-Phenotype (%) (HEK-293T [2]; [15]): 1%
- Population Mitochondria Different-Phenotype (%) (HEK-293T [2]; [15]): 22%
- Population Mitotic Cells (%) (HEK-293T [2]; [15]): 54%
- Population Normal (%) (HEK-293T [2]; [15]): 83%
- Population Pyknosed Nuclei (%) (HEK-293T [2]; [15]): 41%
- Population Tubulin-Different-Phenotype (%) (HEK-293T [2]; [15]): 24%
- Total Cell Count (HEK-293T [2]; [15]): 228
- Population Apoptotic (%) (HEK-293T [2]; [16]): 7%
- Population Fragmented Nuclei (%) (HEK-293T [2]; [16]): 7%
- Population Healthy Nuclei (%) (HEK-293T [2]; [16]): 84%
- Population Hoechst High Intensity Objects (%) (HEK-293T [2]; [16]): 3%
- Population Membrane Permeable-Phenotype (%) (HEK-293T [2]; [16]): 10%
- Population Mitochondria Different-Phenotype (%) (HEK-293T [2]; [16]): 4%
- Population Mitotic Cells (%) (HEK-293T [2]; [16]): 92%
- Population Normal (%) (HEK-293T [2]; [16]): 96%
- Population Pyknosed Nuclei (%) (HEK-293T [2]; [16]): 8%
- Population Tubulin-Different-Phenotype (%) (HEK-293T [2]; [16]): 21%
- Total Cell Count (HEK-293T [2]; [16]): 472
- Population Apoptotic (%) (HEK-293T [2]; [17]): 36%
- Population Fragmented Nuclei (%) (HEK-293T [2]; [17]): 15%
- Population Healthy Nuclei (%) (HEK-293T [2]; [17]): 56%
- Population Hoechst High Intensity Objects (%) (HEK-293T [2]; [17]): 6%
- Population Membrane Permeable-Phenotype (%) (HEK-293T [2]; [17]): 1%
- Population Mitochondria Different-Phenotype (%) (HEK-293T [2]; [17]): 14%
- Population Mitotic Cells (%) (HEK-293T [2]; [17]): 63%
- Population Normal (%) (HEK-293T [2]; [17]): 93%
- Population Pyknosed Nuclei (%) (HEK-293T [2]; [17]): 27%
- Population Tubulin-Different-Phenotype (%) (HEK-293T [2]; [17]): 11%
- Total Cell Count (HEK-293T [2]; [17]): 351
- Population Apoptotic (%) (HEK-293T [2]; [18]): 10%
- Population Fragmented Nuclei (%) (HEK-293T [2]; [18]): 5%
- Population Healthy Nuclei (%) (HEK-293T [2]; [18]): 83%
- Population Hoechst High Intensity Objects (%) (HEK-293T [2]; [18]): 2%
- Population Membrane Permeable-Phenotype (%) (HEK-293T [2]; [18]): 4%
- Population Mitochondria Different-Phenotype (%) (HEK-293T [2]; [18]): 3%
- Population Mitotic Cells (%) (HEK-293T [2]; [18]): 89%
- Population Normal (%) (HEK-293T [2]; [18]): 97%
- Population Pyknosed Nuclei (%) (HEK-293T [2]; [18]): 11%
- Population Tubulin-Different-Phenotype (%) (HEK-293T [2]; [18]): 12%
- Total Cell Count (HEK-293T [2]; [18]): 593

— ChEMBL document CHEMBL4689842, “EUbOPEN Chemogenomics Library wave 1” (2021)
